C8 TRAIL sens – caspase-8 TRAIL sensitization; NB7+C8 cells + TRAIL, ATPlite viability luminescence; inhibition (viability loss, TRAIL sensitization), % at 10 µM; actives 1% (n = 360,000);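 active = compounds causing at least 50% loss of cell viability in the single-dose screen, relative to plate controls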
STAT3 act – increases IL-6 driven STAT3 reporter signal. U3A cells, IL-6 STAT3-luciferase reporter, luminescence; 100% = signal with IL-6 EC80 alone. AID 871. activation (% of control), % at 5.6 µM. actives 0.91% (n = 190,000);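 active = activation above the screen-wide mean of compound activation plus 3 SD, cut at about 130% in these data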;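 note: 0% = background luminescence of wells with medium and substrate only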
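Material: human U3A cells carrying STAT3-luciferase construct. Measured by: reporter luminescence signal. Timing: compound 1 h, then IL-6 6 h at 37 °C.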
HSP90 refold inh – blocks HSP90-mediated luciferase refolding in reticulocyte lysate; AID 1789; Rabbit reticulocyte lysate, luciferase refolding luminescence, 3 h; inhibition, % at 5.6 µM; actives 0.91% (n = 290,000);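 active = inhibition above the screen-wide mean plus 3 SD, computed separately per campaign, cut at about 16% in these data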;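 note: 0% = DMSO wells and 100% = 60 µM geldanamycin wells; inhibitors lower the luminescence because luciferase stays unfolded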
PPC-1+TRAIL kill – compounds killing PPC-1 cancer cells with TRAIL present (potentiator screen, no TRAIL-free arm) | PPC-1 cells + TRAIL, ATPLite viability luminescence | cell killing (% activity), % at 4 µM or 5 µM | actives 0.41% (n = 220,000) | AID 1443;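 active = cell killing above 50% in the first pass at 4 µM, then a duplicate retest at 5 µM averaging 50% or more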;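 note: plate controls were cells with TRAIL plus DMSO for no effect and medium-only wells lacking cells for full effect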
STAT3 inh – reduces IL-6 driven STAT3 reporter signal; inhibition, % at 5.5 µM; actives 0.89% (n = 190,000); U3A cells, IL-6 STAT3-luciferase reporter, luminescence; host cell line lacks STAT1; AID 862;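 active = inhibition above the mean inhibition across all screened compounds plus 3 SD, cut at about 44% in these data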;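 note: 0% = DMSO only wells and 100% = 100 µM nifuroxazide control wells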
STAT1 inh – inhibitors of IFN-gamma induced STAT1 signaling; NIH 3T3 STAT1-luciferase reporter, luminescence; inhibition, % at 5.5 µM; actives 0.35% (n = 200,000);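 active = inhibition above a set limit, the mean inhibition across all tested compounds plus 3 SD, cut at about 34% in these data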;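 note: 0% = IFN-gamma with DMSO and 100% = IFN-gamma with 300 µM nifuroxazide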
* marks the source's active call; other numbers are inactive results; · = no result given. An excerpt weighted towards active compounds, which were near 2.3% of everything screened.

SMILES	C8 TRAIL sens	STAT3 act	HSP90 refold inh	PPC-1+TRAIL kill	STAT3 inh	STAT1 inh
CC(=O)Oc1ccc(/C=N\NC(=O)c2cc3c(ccc4ccccc43)o2)cc1	63.8*	·	-4.7	·	·	·
CC(C)(C)c1cc[n+](C2=C([O-])c3ccccc3C(=O)/C2=N\S(=O)(=O)c2cccs2)cc1	54.4*	·	8.9	13.9	·	·
Cc1cc2nc(-c3ccc(SCC(=O)Nc4ccc(S(=O)(=O)N5CCCC5)cc4)nc3)[nH]c2cc1C	72.0*	101.8	-4.6	63.3*	0.5	-45.2
O=C(CN1CCN(S(=O)(=O)c2ccc(F)cc2)CC1)Nc1ccc(Cl)c(C(F)(F)F)c1	60.0*	104.2	-2.0	0.0	2.9	1.7
Cc1cccc(NC(=O)CNC(=O)CSc2ncccn2)c1C	11.2	·	·	·	·	·
C/C=C(/C)C(=O)OC1CC(C)(C)C[C@H]2C3=CC[C@@H]4[C@@]5(C)CCC(O[C@@H]6O[C@@H](C(=O)O)[C@@H](O)C(O[C@@H]7OC[C@H](O)[C@@H](O)[C@@H]7O[C@@H]7OC(CO)C(O)[C@@H](O)[C@@H]7O)C6O[C@@H]6OC(CO)C(O)C(O)C6O)[C@@](C)(CO)[C@@H]5CC[C@]4(C)[C@]3(C)CC(O)[C@@]12CO (stereo not given in full)	-3.0	·	·	·	·	·
O=C(CC1C(=O)NCCN1Cc1ccoc1)NCCc1ccc(Cl)cc1 (stereo not given)	-13.4	99.5	-2.1	13.3	3.0	-3.5
CCN1CCN(c2c(Cl)cccc2NC(=O)c2ccc([N+](=O)[O-])o2)CC1	59.3*	·	-1.1	·	·	·
CCN(CC)S(=O)(=O)c1cccc(NC(=O)COC(=O)c2ccc(Br)o2)c1	25.3	100.5	-0.8	17.5	-3.7	-1.4
Cc1cc(NC(=O)C2CCCC2)nc2c1c(=O)oc1ccccc12	70.6*	91.9	-2.4	-12.0	10.8	-6.2
CC1CCCC(C)N1C(=O)CSc1nc2ccccc2s1 (stereo not given)	7.6	133.4*	-2.4	6.4	-38.9	-2.9
CCOC(=O)Cn1c(O)c(N=NC(=O)OC)c2ccccc21	-1.1	·	-2.0	-4.8	·	·
CCc1cc2c(=O)c(-c3ccc4c(c3)OCCO4)coc2cc1OC(=O)c1ccco1	71.3*	88.9	1.2	35.7	18.0	-8.1
CC(NC(=O)CCl)c1ccc(Cl)c(Cl)c1 (stereo not given)	61.3*	84.5	0.2	11.9	17.4	1.1
O=C(NNC1=NS(=O)(=O)c2ccccc21)c1ccc(Cl)cc1	47.2	91.8	3.5	49.1	11.1	3.5
O=C(CCl)N1CCN(S(=O)(=O)c2ccc3ccccc3c2)CC1	80.9*	·	1.8	·	·	·
Cc1nc2ccccc2c(=O)n1NC(=O)/C=C/c1ccccc1Cl	1.9	96.0	2.4	17.8	2.6	10.9
Cc1ccc(CN2[C@@H](Cc3ccccc3)C(=O)CS2(=O)=O)cc1	63.9*	·	·	·	·	·
Cc1cc2sc3ccc(C#CC4(O)CCCCC4)cc3c(=O)c2cc1C	88.1*	·	·	·	·	·
O=C(O)c1ccc(N=Nc2c(O)[nH]c3ccccc23)cc1	15.1	·	41.2*	9.2	·	·
Cc1ccc(C(=O)Oc2ccc(C(=O)COC(=O)c3cnccn3)cc2)cc1	50.6*	108.5	-0.9	0.9	-5.3	-5.5
CCCn1c(N2CCN(CC(=O)c3c(C)n(C)c4ccccc34)CC2)nc2c1c(=O)[nH]c(=O)n2C	13.2	94.2	4.9	7.3	10.8	-0.2
Cc1ccc(CNC(=O)CSc2nc3c(sc4ccccc43)c(=O)n2CCCN2CCCC2)cc1	-23.9	107.6	-1.1	5.8	-2.1	-2.7
O=C(O)CCS(=O)(=O)c1nc(-c2cccs2)cc(C(F)(F)F)n1	-17.4	94.8	8.2	-7.5	11.8	26.7
O=C1/C(=C\c2cccs2)Sc2ccc3ccccc3c21	37.3	180.3*	2.2	12.0	-93.6	-5.6
SMILES	C8 TRAIL sens	STAT3 act	HSP90 refold inh	PPC-1+TRAIL kill	STAT3 inh	STAT1 inh
O=C(Cn1ncc(Cl)c(Cl)c1=O)NC1CCS(=O)(=O)C1 (stereo not given)	3.8	·	12.9	-1.1	·	·
Cc1c(CCCl)c(Cl)n2c(nc3ccccc32)c1C#N	88.3*	·	·	·	·	·
O=C(C1CCN(c2nnc(N3CCCC3=O)s2)CC1)N1CCN(Cc2ccc3c(c2)OCO3)CC1	0.7	116.8	33.4*	1.1	-12.7	-8.4
Cc1nc(=S)c2c([nH]1)-c1ccccc1CC21CCCCC1	79.8*	·	-1.2	4.1	·	·
CC(C)(C)c1cc(CCC(=O)NCCc2ccccn2)cc(C(C)(C)C)c1O	10.4	·	-2.1	·	·	·
CCC(=O)NC(c1ccc(C)cc1)c1cc([N+](=O)[O-])c2cccnc2c1O (stereo not given)	53.6*	95.7	4.5	22.7	2.9	13.2
CS(=O)(=O)c1ccc2nc(NC(=O)c3ccccc3)sc2c1	36.6	·	8.6	·	·	·
CCN1CC=C2C(C#N)=C(N)C(C#N)(C#N)C(CCc3ccccc3)C2C1 (stereo not given)	8.1	140.8*	-0.4	10.6	-39.9	4.0
COc1ccc(CC(=O)Oc2ccc(C)cc2Br)cc1S(=O)(=O)N1CCOCC1	-17.5	·	·	·	·	·
O=C1C(=Cc2cccs2)C(=O)c2ccccc21	1.2	101.6	-1.4	-1.4	-2.9	-5.2
CNc1nc(N/N=C/c2cc3c(cc2[N+](=O)[O-])OCO3)nc(Nc2ccccc2)n1	-6.3	89.2	-2.5	26.1	14.9	-15.0
COc1ccccc1N1C(=O)N(C(C)=O)C2C1Nc1ccccc1N2C (stereo not given)	7.1	133.6*	5.8	-5.9	-34.9	17.5
Cc1ccc(-c2nnc(-c3ccc4c(c3)OCO4)o2)cc1	48.6	90.6	-7.1	55.3*	18.3	-34.2
COC(=O)[C@@]12C[C@@H](CC(=O)NCCc3ccccc3OC)C(=O)N(Cc3ccc4c(c3)OCO4)C1=CCC(C)(C)C2	-3.6	·	·	·	·	·
CC1=C(C(=O)N(C(C)C)C(C)C)CC(CC(=O)NCc2cccc3ccccc23)C(=O)N1Cc1ccc(C(C)(C)C)cc1 (stereo not given)	4.2	·	·	·	·	·
CCc1ccc([C@H]2[C@@H]3C(=O)C[C@@H]4C(=O)N(c5ccccc5)C(=O)[C@@H]4[C@@H]3CN2S(=O)(=O)c2ccc(C)cc2)cc1	86.4*	·	·	·	·	·
Cc1ccc(Nc2nnc(SCC(=O)c3c(N)n(C4CC4)c(=O)[nH]c3=O)s2)cc1C	55.3*	·	·	·	·	·
Cc1ccc(N=Nc2c(O)c3ccccc3[nH]c2=O)c(S(=O)(=O)N(C)C)c1	·	·	3.5	54.8*	·	·
O=C(CSc1nc2c(c(=O)n1-c1ccc(F)cc1)SCC2)NCc1ccco1	-1.3	95.6	4.1	-2.6	7.7	8.6
Cc1cc(C(=O)N2CCc3c([nH]c4ccccc34)C2c2c(F)cccc2Cl)no1 (stereo not given)	-3.5	122.7	3.2	14.0	-20.4	5.2
O=C(CCN1C(=O)/C(=C/c2ccccc2)SC1=S)Nc1ccccn1	-1.0	·	-1.0	·	·	·
COc1ccc(-c2ccc(SCC(=O)Nc3nccs3)nn2)cc1OC	-0.7	135.0*	-2.8	34.1	-42.1	-9.3
N#CC(C#N)=C1C=CC=CN1/C(=C\c1ccccc1)C(=O)c1cccs1	-15.8	109.4	2.4	21.2	-11.4	-3.0
Cc1ccc(C2CC2c2n[nH]c(=S)n2-c2cccc(C)c2)cc1 (stereo not given)	14.9	91.9	-1.0	10.9	14.6	9.6
CCCN1C(=O)C(O)(c2c(C)[nH]c3ccccc23)c2ccccc21 (stereo not given)	-3.0	·	0.3	-7.6	·	·
Cc1ccc(N2C(=O)C(Cl)=C(N3CCOCC3)C2=O)cc1Cl	1.7	102.4	-0.5	20.5	-5.6	-8.7
Cn1c(-c2ccccc2)cc2onc(-c3ccccc3)c2c1=O	80.8*	·	·	·	·	·
COCc1cc(Sc2ccc(Br)cc2)nc(-c2ccccc2)n1	16.4	104.0	2.2	6.3	-4.7	6.7
COc1cccc(-c2nc3ccccc3s2)c1	38.6	100.7	3.2	35.5	-0.9	-45.2
CCOc1ccc(OCCC(=O)N(CCC(C)C)c2c(N)n(Cc3ccccc3)c(=O)[nH]c2=O)cc1	-1.7	·	·	·	·	·

High-throughput results from PubChem BioAssay.
